Compounds with a hit are over-represented: about 0.75% of the library has one in this group of screens.
ZTA DNA inh – ZTA (EBV) inhibition in EBNA-1 counter-screen; ZTA-DNA binding, fluorescence polarization; inhibition, % at 11 µM; 0.15% of 320,000 active; in the data active = inhibition above about 33%
EBNA-1 inhibitor – blocks EBNA-1 binding to DNA | EBNA-1 DNA binding, fluorescence polarization | inhibition, % at 14.8 µM | 0.34% of 300,000 active; in the data active = inhibition above about 28%
ARFGAP1 inh – inhibits rat ARF GTPase activating protein 1; Q62848; Arfgap1-stimulated ARF1 GTP hydrolysis, GDP FP detection; inhibition, % at 16.5 µM; 0.26% of 360,000 active;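 active = inhibition above a per-plate limit, mean inhibition of low control wells plus 3 SD, cut at about 25% in these data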
Target sequence (Q62848 1-136 limits assumed): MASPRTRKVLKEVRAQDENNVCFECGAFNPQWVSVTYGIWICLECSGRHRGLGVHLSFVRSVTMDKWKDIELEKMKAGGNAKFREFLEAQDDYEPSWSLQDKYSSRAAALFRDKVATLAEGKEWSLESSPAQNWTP
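system = rat Arfgap1 catalytic domain, aa 1-136 | technique = FP, GDP Alexa 633 tracer displaced from anti-GDP antibody, 620/688 nm | compound = one concentration, 16.5 µM, DMSO 1.26% | medium = HEPES-based buffer, pH 7.5 | timing = compound-enzyme preincubation 20 min, reaction 120 min, detection 60 min, 25 °C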
ASAP1 inh – blocks human ASAP1-stimulated Arf1 GTP hydrolysis; GDP FP detection; inhibition, % at 16.5 µM; 0.19% of 360,000 active; in the data active = inhibition above about 25%
Target sequence (Q9ULH1 325-724 limits assumed): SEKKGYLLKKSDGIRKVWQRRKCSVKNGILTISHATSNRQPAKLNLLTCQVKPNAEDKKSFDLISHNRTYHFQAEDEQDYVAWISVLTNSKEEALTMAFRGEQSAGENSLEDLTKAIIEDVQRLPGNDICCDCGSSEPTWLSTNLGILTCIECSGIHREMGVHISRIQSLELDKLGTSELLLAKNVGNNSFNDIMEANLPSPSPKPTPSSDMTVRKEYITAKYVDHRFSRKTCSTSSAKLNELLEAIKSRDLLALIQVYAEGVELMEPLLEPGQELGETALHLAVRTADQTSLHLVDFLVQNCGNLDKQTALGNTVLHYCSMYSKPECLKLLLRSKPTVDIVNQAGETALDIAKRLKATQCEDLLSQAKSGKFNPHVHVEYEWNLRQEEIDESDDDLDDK
EBNA-1 inh conf – EBNA-1 (EBV) inhibition, confirmation | Recombinant EBNA-1 DBD, Cy5-DNA fluorescence polarization | inhibition, % at 14.8 µM | AID 2292 | shares compounds with EBNA-1 inhibitor | 35% of 830 active;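 active = mean inhibition across replicates above a set limit taken from the earlier primary screen, cut at about 28% in these data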
ZTA counter trip – counter-screen for EBNA-1 inhibitors: Epstein-Barr virus ZTA inhibitors, triplicate. shares compounds with EBNA-1 inhibitor. Zta-ZRE DNA binding, Cy5 fluorescence polarization. inhibition, % at 11.1 µM. 830 tested, under 10 active;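 active = mean inhibition over triplicates above a set limit taken from the primary EBNA-1 screen, cut at about 37% in these data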;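 also: purified full length Zta protein with Cy5 labeled ZRE DNA probe; inhibitors lower polarization by freeing the labeled DNA probe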
Numbers stand for hits; i = inactive; nt = not tested or not shown; + = active, no number.

SMILES	ZTA DNA inh	EBNA-1 inhibitor	ARFGAP1 inh	ASAP1 inh	EBNA-1 inh conf	ZTA counter trip
CCNC(=S)N/N=C/c1c(C)nn(-c2cccc(Cl)c2)c1Cl	i	57.2	i	i	48.3	i
Cc1cc2c(c(=O)o1)[C@@]1(C(=O)N(C)c3ccccc31)C1=C(CCCC1=O)O2	nt	nt	i	i	nt	nt
CCCCCNC(=O)C1CCC(Cn2c(=S)[nH]c3ccccc3c2=O)CC1 (configuration not stated)	i	44	i	i	i	i
COc1cc(S(=O)(=O)N(Cc2cccs2)CC2CCCO2)ccc1-n1cnnn1 (configuration not stated)	i	i	i	i	nt	nt
Cc1ccc(-c2nnc(NCc3nc4ccccc4[nH]3)c3ccccc23)cc1S(=O)(=O)N(C)C	i	93.3	i	i	36.9	i
COc1ccc2oc(C(=O)OCC(=O)Nc3cc(S(=O)(=O)N4CCOCC4)ccc3C)c(C)c2c1	i	62	i	i	107	i
Cc1onc(-c2ccccc2)c1C(=O)NN=Cc1cc(Cl)cc(Cl)c1O	nt	nt	i	i	nt	nt
CCCN(C(=O)COC(=O)c1cc(CC)c(C)s1)c1c(N)n(Cc2ccccc2)c(=O)[nH]c1=O	i	i	i	i	nt	nt
CN=C1SC(CC(=O)Nc2cccc(Cl)c2Cl)C(=O)N1C (configuration not stated)	i	i	i	i	nt	nt
CCCNC(=O)c1ccc(N2CCC3(CC2)CC(c2ccccc2)=NO3)c(N)c1	i	51	i	i	i	i
CCCCc1c(-c2ccccc2OC)ncn1Cc1c(F)cccc1F	nt	nt	i	i	nt	nt
COc1ccc(C#Cc2c(-c3ccccc3OC)oc3ccccc23)cc1	nt	nt	i	i	nt	nt
Nc1[nH]c(C(=O)c2ccccc2)c(-c2ccccc2C(F)(F)F)c1C(=O)c1c[nH]c2ccccc12	nt	nt	i	i	nt	nt
O=C(Nc1cccc(S(=O)(=O)NC2=NCCCCC2)c1)c1cc(-c2ccco2)nc2ccccc12	i	39	i	i	i	i
O=C(N/C(=C\c1ccc(Br)cc1)c1nc2ccccc2[nH]1)c1ccco1	i	49	i	i	33	i
COc1cc(NC(=O)COC(=O)/C=C/c2ccccc2Cl)cc(OC)c1	i	69	i	i	30	i
COc1ccc(C2CC(=O)C(c3cccc(C)c3)=CN2Cc2ccccc2)cc1 (configuration not stated)	nt	nt	i	i	nt	nt
CCCCc1c(-c2ccccc2OC)ncn1C(C)c1ccc(Cl)cc1 (configuration not stated)	nt	nt	i	i	nt	nt
COCCn1cnnc1SCC(=O)Nc1cc(OC)c([N+](=O)[O-])cc1C	i	+	i	i	i	i
CCOC(=O)Cn1cnc2c(nnn2Cc2ccc(Cl)cc2)c1=O	i	i	i	i	nt	nt
CCOc1ccc(C2C=C(c3ccc(C)cc3)Nc3nnnn32)cc1 (configuration not stated)	i	52	i	i	i	i
Cc1ccc2nc(-c3cccc(Br)c3)c(Cc3ccsc3)n2c1	nt	nt	i	i	nt	nt
CCN1C(=O)/C(=C2/C=Cc3cc(C)ccc3N2CC)N(C)C1=S	i	29	i	i	i	i
COC(=O)c1cn(NC(=O)c2ccc(OC)c(OC)c2)c(=O)c2ccccc12	i	i	i	i	nt	nt
O=C(COC(=O)c1cc(Cl)ccc1Cl)Nc1ccc2[nH]c(=O)[nH]c2c1	i	85	i	i	28	i
SMILES	ZTA DNA inh	EBNA-1 inhibitor	ARFGAP1 inh	ASAP1 inh	EBNA-1 inh conf	ZTA counter trip
CC(C)(C)n1nnnc1C(c1ccc(Cl)cc1)N1CCCc2ccccc21 (configuration not stated)	i	i	i	i	nt	nt
O=C(Nc1ccc(S(=O)(=O)Nc2nccs2)cc1)c1ccc(N2C(=O)c3ccccc3C2=O)cc1	i	61.4	i	i	i	i
CC(C)CCN(C)[C@H]1C[C@H]2c3[nH]c4ccccc4c3CCN2C[C@H]1[C@H](C)O	nt	nt	i	i	nt	nt
CCOC(=O)Cc1cc(=O)[nH]c(/N=C(\N)Nc2ccc(C)cc2C)n1	i	47	i	i	i	i
CC1(C)c2[nH]c3ccccc3c2C[C@H]2C(=O)N(Cc3cccc(F)c3)C(=O)N21	i	i	i	i	nt	nt
O=C(COc1ccc2c(c1)OCO2)Nc1ccc2c(c1)oc1ccccc12	i	71	i	i	i	i
COc1ccc(NC(=O)CN(C)C(=O)c2cc(-c3ccc(OC)cc3)nc3ccccc23)cc1	i	31.4	i	i	i	i
Cc1cc2nc(-c3cccc(NC(=O)c4ccc(Br)o4)c3)oc2cc1C	i	51	i	i	i	i
CCOC(=O)c1cnc(SCc2nc(N)nc(Nc3ccc(C)cc3)n2)nc1N	i	i	i	i	nt	nt
COC(=O)C1=C(C)N(Cc2ccc(C(F)(F)F)cc2)C(=NCc2ccc3c(c2)OCO3)NC1c1cccc(Cl)c1 (configuration not stated)	nt	nt	i	i	nt	nt
O=C(CCn1c(=O)oc2ccccc21)Nc1cccc(Cl)c1	i	36	i	i	i	i
CN=C1SC(CC(=O)Nc2c(C)cccc2C)C(=O)N1/N=C/c1cccs1 (configuration not stated)	i	36	i	i	i	i
COC(=O)[C@]12C[C@H](CC(=O)N3CCC(c4ccccc4)CC3)C(=O)N(CCC3=CCCCC3)C1=C[C@H](C(C)(C)C)O[C@@H]2C	nt	nt	i	i	nt	nt
O=C(CNC(=O)c1ccc(N2C(=O)c3ccccc3C2=O)cc1)OCC(=O)c1ccc(Cl)cc1	i	35.9	i	i	i	i
COc1ccc(S(=O)(=O)N2CCOCC2)cc1NC(=O)c1ccc(Cl)cc1	i	44.2	i	i	32.1	i
Cc1cc2c(c(=O)o1)[C@@]1(C(=O)Nc3ccccc31)C1=C(CCCC1=O)O2	nt	nt	i	i	nt	nt
COc1ccc(-n2c(SCC(=O)NCC3CCCO3)nc3c([nH]c4ccccc43)c2=O)cc1 (configuration not stated)	i	110	i	i	123	i
CCOC(=O)C1=CCN(S(=O)(=O)c2ccc(Cl)cc2)C1c1ccc(Br)cc1 (configuration not stated)	nt	nt	i	i	nt	nt
Cc1cc(NC(=O)CSc2nc3ccccc3c(=O)n2Cc2ccc(F)cc2)no1	i	57	i	i	i	i
COc1ccc(C(=O)Nc2nnc(Cc3cccs3)s2)cc1OC	i	30	i	i	52	i
CCOc1ccccc1NC(=O)c1ccc(OCC)c([N+](=O)[O-])c1	i	i	i	i	nt	nt
CCOC(=O)C(CNc1ccc(OCc2ccccc2)cc1)NC(=O)c1ccccc1 (configuration not stated)	nt	nt	i	i	nt	nt
CCc1noc(C)c1C(=O)Nc1cc(S(=O)(=O)N2CCOCC2)ccc1OCC(F)(F)F	i	79.0	i	i	i	i
Cc1ccc(-n2c(SCC(=O)Nc3nccs3)nc3c(c2=O)SCC3)cc1	i	39.1	i	i	38.4	i
